Drawing on ChEMBL document CHEMBL3046938, “Synthesis and fungicidal activity of novel 2-oxocycloalkylsulfonylureas” (J Agric Food Chem, 2005), this text covers inhibition, EC90 and EC50 for 35 compounds.

The subject of assay [1] is Fusarium graminearum. As to the kind of experiment: Fungicidal activity against Fusarium graminearum assessed as mycelial growth inhibition in potato dextrose agar at 50 ug/mL at 24 +/- 0.5 degC. It is filed as functional. The procedure, abridged:
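Single-concentration screen against G. zeae by mycelium growth rate test. Compound in acetone was mixed into PDA at 50 μg/mL, fungus cakes were placed on the plates and grown at 24 ± 0.5 °C, with an acetone blank and three replicates. Percent inhibition was recorded.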

The next assay has as its system Botrytis cinerea. As to the kind of experiment: Fungicidal activity against Botryotinia fuckeliana assessed as mycelial growth inhibition in potato dextrose agar at 24 +/- 0.5 degC. It counts as functional, organism-based. In a few lines: (§1)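 Mycelium growth rate test. Compounds in acetone were mixed into PDA at 100, 50, 25, 12.5 and 6.25 μg/mL, fungus cakes were placed on the plates and grown at 24 ± 0.5 °C, with an acetone blank and three replicates. Inhibition rates were measured, and EC50 and EC90 were estimated by logit analysis.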

The subject of a further assay is Pythium aphanidermatum. Description: Fungicidal activity against Pythium aphanidermatum assessed as mycelial growth inhibition in potato dextrose agar at 24 +/- 0.5 degC. It counts as functional, organism-based. The procedure, abridged:
as §1

The next assay concerns Rhizoctonia solani. Description: Fungicidal activity against Rhizoctonia solani assessed as mycelial growth inhibition in potato dextrose agar at 24 +/- 0.5 degC. It counts as functional, organism-based. In a few lines: as §1
In assay [2] the test system is Fusarium graminearum. As to the kind of experiment: Fungicidal activity against Fusarium graminearum assessed as mycelial growth inhibition in potato dextrose agar at 24 +/- 0.5 degC. It counts as functional, organism-based. The procedure, abridged:
as §1

Assay [3] has as its system Colletotrichum orbiculare. Description: Fungicidal activity against Colletotrichum orbiculare assessed as mycelial growth inhibition in potato dextrose agar at 24 +/- 0.5 degC. It is filed as functional, organism-based. The procedure, abridged: as §1
For assay [4], the system named is Fusarium oxysporum f. sp. vasinfectum. As to the kind of experiment: Fungicidal activity against Fusarium oxysporum f. sp. vasinfectum assessed as mycelial growth inhibition in potato dextrose agar at 24 +/- 0.5 degC. It counts as functional, organism-based. In a few lines: as §1
The test system of a further assay is Verticillium dahliae. Description: Fungicidal activity against Verticillium dahliae assessed as mycelial growth inhibition in potato dextrose agar at 24 +/- 0.5 degC. It is filed as functional, organism-based. In a few lines:
as §1

Each structure is given as a SMILES string. ≈ marks a conversion by molar mass, not a printed value.

In the case of `Cc1ccc(NC(=O)NS(=O)(=O)C2CCCCC2=O)cc1` (stereo not drawn), in the assay with Fusarium graminearum [1], the inhibition (as a rule, the percentage by which the read-out fell short of the control) at 50 µg/mL was determined as 18.1%.

For the compound `Cc1cc(C)nc(NC(=O)NS(=O)(=O)C2CCCCCCCCCCC2=O)n1` (stereo not drawn), in the assay with Fusarium graminearum [1], the inhibition at 50 µg/mL was 18.1%.

Take `Cc1ccc(NC(=O)NS(=O)(=O)C2CCCCC2=O)c(C)c1` (stereo not drawn): the inhibition at 50 µg/mL with Fusarium graminearum [1] is 26.5%.

Regarding `O=C(Nc1cc(Cl)ccc1Cl)NS(=O)(=O)C1CCCCC1=O` (stereo not drawn), the inhibition at 50 µg/mL in the assay with Fusarium graminearum [1] amounted to 26.5%.

`COc1cc(OC)nc(NC(=O)NS(=O)(=O)C2CCCCCC2=O)n1` (stereo not drawn): the inhibition at 50 µg/mL in the assay on Fusarium graminearum [1] was found to be 18.1%.

Take `CC12CC1(C)C(=O)N(c1cc(Cl)cc(Cl)c1)C2=O` (stereo not drawn) [PROCYMIDONE]: in the assay on Botrytis cinerea, the EC90 (commonly the concentration at which the effect reaches the 90% level) turned out to be 5.75 µg/mL (≈ 20.2 µM).

For the compound `O=C(Nc1ccccc1Cl)NS(=O)(=O)C1CCCCCCCCCCC1=O` (stereo not drawn), the inhibition at 50 µg/mL with Fusarium graminearum [1] was determined as 49%.

With `O=C(Nc1ccc(Cl)c(Cl)c1)NS(=O)(=O)C1CCCCCC1=O` (stereo not drawn), the inhibition at 50 µg/mL in the assay on Fusarium graminearum [1] was determined as 18.1%.

Consider `COC(=O)Nc1nc2ccccc2[nH]1` [CARBENDAZIM], for which the EC50 (commonly the concentration that produces a half-maximal response) turned out to be 20.4 µg/mL (≈ 107 µM) with Pythium aphanidermatum; 1.41 µg/mL (≈ 7.37 µM) in the assay with Rhizoctonia solani; 1.95 µg/mL (≈ 10.2 µM) with Fusarium graminearum [2]; 39.8 µg/mL (≈ 208 µM) in assay [3]; 0.54 µg/mL (≈ 2.82 µM) in assay [4]; 18.2 µg/mL (≈ 95.2 µM) in the assay on Verticillium dahliae. For the same compound, the EC90 with Pythium aphanidermatum amounted to 75.9 µg/mL (≈ 397 µM); in the assay on Rhizoctonia solani, 2.82 µg/mL (≈ 14.7 µM); in the assay with Fusarium graminearum [2], 4.46 µg/mL (≈ 23.3 µM); in assay [3], 200 µg/mL (≈ 1040 µM); in assay [4], 2.98 µg/mL (≈ 15.6 µM); in the assay with Verticillium dahliae, 93.3 µg/mL (≈ 488 µM).

With `COc1ccc(NC(=O)NS(=O)(=O)C2CCCCCCCCCCC2=O)cc1` (stereo not drawn), the inhibition at 50 µg/mL with Fusarium graminearum [1] was found to be 18.1%.

`COc1cc(OC)nc(NC(=O)NS(=O)(=O)C2CCCCCCCCCCC2=O)n1` (stereo not drawn): in the assay with Fusarium graminearum [1], the inhibition at 50 µg/mL came out at 26.5%.

Consider `CCCc1cc(CCC)nc(NC(=O)NS(=O)(=O)C2CCCCCCCCCCC2=O)n1` (stereo not drawn), for which, in the assay with Fusarium graminearum [1], the inhibition at 50 µg/mL came out at 34.5%.

On to `O=C(Nc1ccc(F)cc1)NS(=O)(=O)C1CCCCCCCCCCC1=O` (stereo not drawn), for which the inhibition at 50 µg/mL in the assay with Fusarium graminearum [1] is 18.1%.

With `Cc1cccc(NC(=O)NS(=O)(=O)C2CCCCCCCCCCC2=O)c1` (stereo not drawn), the inhibition at 50 µg/mL in the assay on Fusarium graminearum [1] came out at 34.5%.

In the case of `CC(=O)c1ccc(NC(=O)NS(=O)(=O)C2CCCCCCCCCCC2=O)cc1` (stereo not drawn), the inhibition at 50 µg/mL with Fusarium graminearum [1] stood at 9.3%.

On to `O=C1CCCCCCCCCCC1S(=O)(=O)Nc1ccc(Cl)cc1` (stereo not drawn), for which the EC50 in the assay with Botrytis cinerea is 7.62 µg/mL (≈ 20.5 µM); in the assay on Pythium aphanidermatum, 17.6 µg/mL (≈ 47.3 µM); in the assay on Rhizoctonia solani, 6.82 µg/mL (≈ 18.3 µM); with Fusarium graminearum [2] it was 30 µg/mL (≈ 80.8 µM); in assay [3], 13.8 µg/mL (≈ 37 µM); in assay [4], 24.6 µg/mL (≈ 66.1 µM). For the same compound, the EC50 in the assay with Verticillium dahliae came to 10.2 µg/mL (≈ 27.5 µM). Further, the EC90 is 39 µg/mL (≈ 105 µM) in the assay with Botrytis cinerea; 59.6 µg/mL (≈ 160 µM) in the assay with Pythium aphanidermatum; 57 µg/mL (≈ 153 µM) in the assay on Rhizoctonia solani; 414 µg/mL (≈ 1110 µM) in the assay with Fusarium graminearum [2]; 54.8 µg/mL (≈ 147 µM) in assay [3]; 293 µg/mL (≈ 788 µM) in assay [4]. For the same compound, in the assay with Verticillium dahliae, the EC90 was 55.3 µg/mL (≈ 149 µM). Also, the inhibition at 50 µg/mL with Fusarium graminearum [1] was determined as 72.6%.

On to `O=C(Nc1cccc(Cl)c1)NS(=O)(=O)C1CCCCCCCCCCC1=O` (stereo not drawn), for which the inhibition at 50 µg/mL in the assay on Fusarium graminearum [1] is 42%.

For the compound `Cc1ccc(NC(=O)NS(=O)(=O)C2CCCCCC2=O)c(C)c1` (stereo not drawn), the inhibition at 50 µg/mL with Fusarium graminearum [1] is 9.3%.

Regarding `O=C(Nc1cccc([N+](=O)[O-])c1)NS(=O)(=O)C1CCCCCCCCCCC1=O` (stereo not drawn), the inhibition at 50 µg/mL in the assay with Fusarium graminearum [1] is 18.1%.

On to `CC(C)c1cc(C(C)C)nc(NC(=O)NS(=O)(=O)C2CCCCCCCCCCC2=O)n1` (stereo not drawn), for which, in the assay on Fusarium graminearum [1], the inhibition at 50 µg/mL was found to be 55.6%.

Turning to `O=C(Nc1ccc(Cl)cc1)NS(=O)(=O)C1CCCCCC1=O` (stereo not drawn), the inhibition at 50 µg/mL with Fusarium graminearum [1] was 18.1%.

As for `O=C(Nc1ccc(Cl)c(Cl)c1)NS(=O)(=O)C1CCCCC1=O` (stereo not drawn), the inhibition at 50 µg/mL with Fusarium graminearum [1] came out at 18.1%.

Consider `Cc1ccnc(NC(=O)NS(=O)(=O)C2CCCCCCCCCCC2=O)n1` (stereo not drawn), for which the inhibition at 50 µg/mL in the assay on Fusarium graminearum [1] came to 18.1%.

Turning to `O=C(Nc1ccc(Cl)cc1)NS(=O)(=O)C1CCCCCCCCCCC1=O` (stereo not drawn), the inhibition at 50 µg/mL with Fusarium graminearum [1] came out at 49%.

As for `CCc1cc(CC)nc(NC(=O)NS(=O)(=O)C2CCCCCCCCCCC2=O)n1` (stereo not drawn), the inhibition at 50 µg/mL with Fusarium graminearum [1] stood at 55.6%.

For the compound `COc1cc(Cl)nc(NC(=O)NS(=O)(=O)C2CCCCCCCCCCC2=O)n1` (stereo not drawn), in the assay on Fusarium graminearum [1], the inhibition at 50 µg/mL was 34.5%.

In the case of `COc1cc(OC)nc(NC(=O)NS(=O)(=O)C2CCCCC2=O)n1` (stereo not drawn), the inhibition at 50 µg/mL in the assay with Fusarium graminearum [1] came out at 18.1%.

For the compound `Cc1ccc(NC(=O)NS(=O)(=O)C2CCCCCC2=O)cc1` (stereo not drawn), in the assay with Fusarium graminearum [1], the inhibition at 50 µg/mL was 18.1%.

Regarding `O=C(NC1CCCCCCCCCCC(=O)OCCC1)NS(=O)(=O)C1CCCCCCCCCCC1=O` (stereo not drawn), the inhibition at 50 µg/mL in the assay on Fusarium graminearum [1] is 26.1%.

For the compound `O=C(Nc1cc(Cl)ccc1Cl)NS(=O)(=O)C1CCCCCC1=O` (stereo not drawn), the inhibition at 50 µg/mL in the assay on Fusarium graminearum [1] was found to be 18.1%.

Consider `O=C(Nc1ccc(Cl)c(Cl)c1)NS(=O)(=O)C1CCCCCCCCCCC1=O` (stereo not drawn), for which the inhibition at 50 µg/mL in the assay with Fusarium graminearum [1] was 55.6%.

In the case of `Cc1ccc(NC(=O)NS(=O)(=O)C2CCCCCCCCCCC2=O)cc1C` (stereo not drawn), the EC50 with Botrytis cinerea turned out to be 9.57 µg/mL (≈ 23.4 µM); with Pythium aphanidermatum, 33.5 µg/mL (≈ 82.1 µM); in the assay on Rhizoctonia solani, 112 µg/mL (≈ 274 µM); with Fusarium graminearum [2], 39 µg/mL (≈ 95.5 µM); in assay [3], 30.4 µg/mL (≈ 74.5 µM); in assay [4] it was 24 µg/mL (≈ 58.8 µM). Further, the EC50 with Verticillium dahliae came to 33.7 µg/mL (≈ 82.5 µM). Also, the EC90 with Botrytis cinerea was 35.9 µg/mL (≈ 87.8 µM); in the assay on Pythium aphanidermatum, 124 µg/mL (≈ 303 µM); with Rhizoctonia solani, 556 µg/mL (≈ 1360 µM); with Fusarium graminearum [2] it was 176 µg/mL (≈ 431 µM); in assay [3] it was 105 µg/mL (≈ 256 µM); in assay [4], 98 µg/mL (≈ 240 µM). The EC90 in the assay on Verticillium dahliae was determined as 484 µg/mL (≈ 1180 µM). For the same compound, the inhibition at 50 µg/mL with Fusarium graminearum [1] stood at 77.3%.

Consider `Cc1ccc(NC(=O)NS(=O)(=O)C2CCCCCCCCCCC2=O)cc1` (stereo not drawn), for which, in the assay on Fusarium graminearum [1], the inhibition at 50 µg/mL is 34.5%.

With `O=C(Nc1cc(Cl)ccc1Cl)NS(=O)(=O)C1CCCCCCCCCCC1=O` (stereo not drawn), the EC50 with Botrytis cinerea came out at 7.8 µg/mL (≈ 17.4 µM); in the assay on Pythium aphanidermatum, 16.7 µg/mL (≈ 37.1 µM); in the assay with Rhizoctonia solani it was 38.9 µg/mL (≈ 86.6 µM); with Fusarium graminearum [2], 31.5 µg/mL (≈ 70 µM); in assay [3] it was 13.5 µg/mL (≈ 30.1 µM); in assay [4], 19.5 µg/mL (≈ 43.5 µM). Besides, in the assay on Verticillium dahliae, the EC50 was 22 µg/mL (≈ 49 µM). For the same compound, the EC90 in the assay on Botrytis cinerea was 33.8 µg/mL (≈ 75.1 µM); with Pythium aphanidermatum, 49.9 µg/mL (≈ 111 µM); with Rhizoctonia solani, 106 µg/mL (≈ 235 µM); in the assay with Fusarium graminearum [2] it was 169 µg/mL (≈ 377 µM); in assay [3] it was 64.3 µg/mL (≈ 143 µM); in assay [4], 53.8 µg/mL (≈ 120 µM). Further, the concentration for an effect of 90% (EC90) in the assay with Verticillium dahliae worked out at 142 µg/mL (≈ 316 µM). Moreover, in the assay on Fusarium graminearum [1], the inhibition at 50 µg/mL turned out to be 81.6%.

Take `O=C(Nc1ccc(Cl)cc1)NS(=O)(=O)C1CCCCC1=O` (stereo not drawn): the inhibition at 50 µg/mL in the assay on Fusarium graminearum [1] amounted to 18.1%.
